# HCV NS3 hel inh: inhibitors of HCV NS3 helicase, primary screen, biochemical, Cy5 molecular beacon fluorescence; 290,000 tested, 0.56% active; inhibition, % at 10.9 µM; NS3 helicase DNA unwinding;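 active means inhibition above the mean of all tested compounds plus 3 SD, set per campaign, cut at about 35% in these data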;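 further: 0% = DMSO wells and 100% = thioflavine S control wells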
#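 Assay system: hepatitis C virus NS3 helicase domain fragment enzyme. Also added: annealed dual-labelled DNA beacon duplex, ATP-started. Timing: 1 h reaction at 25 °C, ATP-initiated. Technique: Cy5 fluorescence at 0 and 60 min, beacon hairpin quenching. Evaluation: % inhibition of unwinding. Replication: one well per compound.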
# HSP90 refold inh: HSP90 inhibitors, primary screen, cell lysate, luminescence; Heat shock protein HSP 90 (rabbit reticulocyte lysate; luciferase refolding); Rabbit reticulocyte lysate, luciferase refolding luminescence, 3 h; inhibition, % at 5.6 µM; 290,000 tested, 0.91% active; AID 1789, 2009;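 active means inhibition above the screen-wide mean plus 3 SD, computed separately per campaign, cut at about 16% in these data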;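 further: 0% = DMSO wells and 100% = 60 µM geldanamycin wells; inhibitors lower the luminescence because luciferase stays unfolded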
# Hep lipid drop: inhibitors of hepatocyte lipid droplet formation, primary screen, imaging, high-throughput imaging, BODIPY stain; AML12 mouse hepatocytes, oleate lipid droplets; inhibition, % at 6.5 µM; 240,000 tested, 0.4% active; AID 1656, 2009;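 active means lipid droplet intensity inhibited by at least 50%, with more than 500 cells counted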
#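 Assay system: AML12 mouse liver cells | Compound dosing: One dose, 6.5 µM compound | Read-out basis: Droplet intensity reduction, % inhibition | Measured by: Fluorescence imaging, 20x objective, two fields per well | Schedule: Overnight treatment with compound plus oleate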
# HSF1 inh: HSF1 inhibitors in luciferase reporter cells, primary screen, cell-based, NIH3T3, luminescence | 300,000 tested, 0.77% active | activity change, negative = inhibition, % at 7.5 µM (by protocol) | NIH3T3-HGL HSE-luciferase, MG132-induced, luminescence 8 h; stronger effect = lower value | AID 2098, 2009;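 active means more than half of replicate wells show activity change below -50%, luminescence cut by over half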;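 further: luciferase reports HSF-1 transcriptional activity via heat shock element; 0% = median of DMSO wells and -100% = zero luminescence signal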
# HSF1 activator: HSF-1 activators, primary screen, NIH3T3-HGL cells, MG132 stress, luminescence, single point; NIH3T3-HGL HSF-1 luciferase reporter, 8 h; 100% = twice DMSO control signal; activation, % at 9 µM; 300,000 tested, 1.7% active; AID 504408, 2011;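 active means mean replicate activation of at least 50% with a set share of replicates each reaching 50%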;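 further: 0% = median of the neutral control wells and 100% = twice that signal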
# An asterisk follows results filed as active; / = no result shown; ! = not active in a repeat. Most compounds without a hit are left out; they make up all but 3.8% or so of the library.
SMILES,HCV NS3 hel inh,HSP90 refold inh,Hep lipid drop,HSF1 inh,HSF1 activator
COc1ccc(C2=NN(C(=O)CCC(=O)O)C(c3cccs3)C2)cc1 (centres undefined),10.1,-5.0,-5.0,1.2,9.8
COc1cc(/C=C(\C#N)c2nc3ccccc3[nH]2)cc(OC)c1O,2.2,3.6,17.4,9.7,38.0
O=C1SCC(c2ccccc2)=NN1Cc1ccccc1,-2.4,4.3,-0.1,-59.1*,-67.9
CCCCOc1ccc(C(=O)Nc2cccc(C)n2)cc1,-13.6,11.4,/,31.3,57.2*
CC1CCCN(S(=O)(=O)c2cc3c4c(c2)CCN4C(=O)CC3)C1 (centres undefined),/,/,/,0.9,3.8
O=C(CCNC(=O)C1CCN(S(=O)(=O)c2ccccc2)CC1)NCCc1ccc(Cl)cc1,-20.3,-3.6,11.0,4.3,17.7
CCC(C)[C@H](NC(=O)[C@@H]1Cc2c([nH]c3ccccc23)C2c3ccccc3C(=O)N21)C(=O)NCC1CCCO1 (some centres undefined),0.3,4.6,/,6.1,8.7
COc1ccccc1C(=O)NC1CCN(C(=O)Nc2ccc(C)cc2)CC1,-9.7,-0.6,2.5,-4.3,0.2
O=C(O)c1ccc2c(c1)C(=O)/C(=C/c1ccccc1)C2=O,5.1,3.1,-10.9,-6.2,7.2
CC(=O)OCC(=O)N1N=C(c2ccc3ccccc3c2)CC1c1ccccc1 (centres undefined),-19.4,-3.8,8.2,26.7,52.8*
Cc1ccccc1OCCNC(=O)c1ccc2ccccc2n1,-25.9,2.1,5.6,44.4,86.3*
Cc1cccc(NS(=O)(=O)c2cccc(C(=O)N3CCCC(C(F)(F)F)C3)c2)c1 (centres undefined),/,/,/,2.3,-17.7
CCOc1ccc(C(C(=O)NC2CCCC2)N(CCCO)C(=O)c2ccc(-c3ccccc3)[nH]2)cc1 (centres undefined),-11.1,-1.6,3.2,17.2,22.4
Cc1ccc(NC(=O)CN2CCN(CCN=CC3=C(O)CC(c4ccc(C)cc4)CC3=O)CC2)cc1 (centres undefined),-24.6,-1.4,5.9,-0.4,-3.8
O=C(CCS(=O)(=O)c1ccc(Br)cc1)NCc1cccs1,5.7,16.7*,-0.1,-1.1,3.1
O=C(NCc1ccccc1C(F)(F)F)C1CC(c2ccc(C(F)(F)F)cc2)=NO1 (centres undefined),/,/,/,-65.3*,-72.3
O=C(Nc1ccccn1)c1ccc(C(=O)Nc2ccccn2)cc1,-7.7,-7.4,13.0,1.4,25.9
Cc1ccc(-n2cnc3sc(C)c(C)c3c2=O)cc1,4.7,-1.4,1.2,22.5,59.5*
COc1ccccc1N1CCN(C(=O)c2ccc3c(=O)n(Cc4ccco4)c(=S)[nH]c3c2)CC1,-4.9,4.3,/,49.0,88.3*
Nc1cc(C(F)(F)F)ccc1Nc1ccccc1,-9.1,-4.1,-5.9,9.2,15.4
O=[N+]([O-])c1ccc(/C=[N+](\[O-])[C@@H]2CCCC[C@@H]2/[N+]([O-])=C/c2ccc([N+](=O)[O-])o2)o1,24.5,6.6,-49.3,50.0,70.7*
Cc1ccc(S(=O)(=O)N2CCC(C(=O)N[C@@H](Cc3ccccc3)C(=O)O)CC2)cc1,-0.4,-3.8,-7.2,-78.0*,-80.7
O=[N+]([O-])c1ccc(COP(=O)(O)OCc2ccc([N+](=O)[O-])cc2)cc1,/,/,/,-30.6,-44.1
C(=N\N1CCN(Cc2cccc3ccccc23)CC1)/c1cccnc1,-2.5,-4.9,/,16.4,62.1*
Cc1ccc(S(=O)(=O)Nc2nc3n(n2)C(c2ccc(Cl)cc2)CC(=O)N3)cc1 (centres undefined),1.0,1.6,/,-14.3,-6.3
SMILES,HCV NS3 hel inh,HSP90 refold inh,Hep lipid drop,HSF1 inh,HSF1 activator
O=C(O)c1ccc(/C=N/NC(=O)C(O)(c2ccccc2)c2ccccc2)cc1,3.5,-0.1,0.6,7.0,27.2
O=c1c2sc(-c3ccccc3)cc2nc2n1CCCCC2,0.4,3.0,0.0,32.3,55.5*
CC(=O)Nc1nnc(CSCc2ccccc2F)s1,0.3,2.0,-6.8,/,/
Cc1ccc(O)c(NC(=O)CCC2CCCCC2)c1,-9.2,0.5,/,78.0,151.4*
O=C(Nc1ccon1)c1sc2cc(Cl)ccc2c1Cl,-4.5,-3.3,-11.5,14.4,26.6
O=C1CCC([N+](=O)[O-])C(c2cc3c(cc2Cl)OCO3)N1 (centres undefined),-2.1,4.0,3.4,-7.3,-9.9
CC(C)(C)C(=O)N1CCN(CCN2C(=O)c3cccc4cccc(c34)C2=O)CC1,-3.5,-5.5,-7.2,-52.6*,-61.1

# Screening results deposited in PubChem by several laboratories.
